Screening data as filed in PubChem.
APJ ag = agonists of human APJ apelin receptor; CHO-K1 APJ PathHunter beta-arrestin, luminescence; 0% DMSO wells, 100% apelin; AID 2520; activation, % at 20 µM; actives 0.11% (n = 330,000);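 active means activation more than six SD over the plate average, tested at 20 µM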
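Assay system: CHO-K1 cells stably expressing ProLink-tagged human APJ and arrestin–beta-gal acceptor. Compound dosing: 20 µM single point, 1% DMSO. Times: 16-18 h seeding, 90 min dark compound exposure, 60 min detection. Detection: beta-gal luminescence. Evaluation: APJ–arrestin association signal. Controls: negative DMSO alone, positive Apelin-13 at 10 nM.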
NTR1 ag = agonists of human neurotensin receptor NTR1 | actives 0.17% (n = 330,000) | AID 493036 | activation, % at 20 µM | NTR1-U2OS beta-arrestin-GFP spot imaging, agonist mode;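 active means activation at or above 40% of the spot to cytoplasm intensity ratio, with at least 20 cells analyzed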
Target sequence (P30989 whole entry, looked up): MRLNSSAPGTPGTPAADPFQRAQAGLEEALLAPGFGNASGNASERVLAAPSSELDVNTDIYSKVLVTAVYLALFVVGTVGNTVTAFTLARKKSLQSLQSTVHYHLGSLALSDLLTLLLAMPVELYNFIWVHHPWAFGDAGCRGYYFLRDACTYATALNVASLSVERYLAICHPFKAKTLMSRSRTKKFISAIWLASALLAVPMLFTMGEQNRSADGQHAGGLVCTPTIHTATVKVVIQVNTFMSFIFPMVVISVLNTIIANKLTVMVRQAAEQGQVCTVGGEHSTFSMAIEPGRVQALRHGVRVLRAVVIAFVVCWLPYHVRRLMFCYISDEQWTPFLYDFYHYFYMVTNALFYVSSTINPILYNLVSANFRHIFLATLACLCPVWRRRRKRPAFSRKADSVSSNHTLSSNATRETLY
m5-HT2A agonist = activates the mouse 5-HT2A serotonin receptor; P35363; CHO-K1 mHTR2A beta-arrestin complementation, luminescence; percent of 30 µM serotonin response; activation, % at 7.6 µM; actives 0.66% (n = 360,000); AID 624169;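 active means activation above a run cutoff, the mean activation of all tested compounds plus 3 SD, cut at about 14% in these data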
CCR6 antagonist = antagonists of human CCR6 receptor; P51684; CHO-K1 CCR6 PathHunter beta-arrestin, luminescence, CCL20-stimulated; inhibition, % at 20 µM; actives 0.49% (n = 340,000);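 active means compounds whose inhibition of the agonist-driven luminescence signal at 20 µM reaches about 50%, limit read from the data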;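 further: cells stimulated with CCL20 at 14 nM final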
CXCR6 block = inhibitors of human CXCR6 receptor; CHO-K1 PathHunter CXCR6 beta-arrestin, luminescence; O00574; inhibition, % at 20 µM; actives 0.36% (n = 360,000); AID 602244; in the data active means inhibition above about 34%, passing the limit was not always enough;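 further: antagonist mode with CXCL16 agonist at 10 nM final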
APJ antagonist = antagonists of human APJ apelin receptor; inhibition, % at 20 µM; AID 2521; CHO-K1 APJ beta-arrestin complementation, luminescence; P35414; actives 0.32% (n = 330,000);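 active means inhibition above about 40% at 20 µM, limit read from the data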;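 further: cells challenged with 10 nM apelin-13 agonist together with compound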
APJ antag conf = APJ receptor antagonism confirmation | inhibition, % at 20 µM | AID 2766 | APJ beta-arrestin recruitment, luminescence, antagonist mode | shares compounds with APJ antagonist | actives 66% (n = 950); in the data active means inhibition above about 50%
CXCR6 confirm = confirmation of human CXCR6 receptor antagonists; shares compounds with CXCR6 block; AID 602409; inhibition, % at 20 µM; CHO-K1 CXCR6 PathHunter beta-arrestin, luminescence; actives 65% (n = 700);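 active means mean inhibition over four retests above 40%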;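 further: receptor stimulated with 10 nM CXCL16 agonist; beta-galactosidase fragment complementation upon beta-arrestin recruitment to receptor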
Large screens that a line does not name were inactive (follow-up assays come after a bar, where shown). Only some compounds are listed: those with a hit (about 1.5% of all), similar ones and a draw of the others.

COc1ccc(OC)c(NC(=O)COC(=O)COc2ccc(Nc3ccccc3)cc2)c1	none
COC(=O)c1ccc(C)c(-n2c(=O)n(Cc3ccccc3)c(=O)c3[nH]cnc32)c1	CCR6 antagonist 64.1, CXCR6 block 66.5, APJ antagonist 60.6 | APJ antag conf 122.2 | CXCR6 confirm 48.7
COc1cc(OC)cc(C(=O)NCC(=O)N2CCN(Cc3ccccc3)CC2)c1	none
O=c1[nH]c2ccc(Br)cc2o1	none (no result: APJ ag, NTR1 ag, APJ antagonist)
COc1cc(C2N(c3ccc(Cl)cc3)C(=O)C3CCCN32)cc(OC)c1OC (centres undefined)	none
O=C1C(Cc2ccccc2)Nc2ncnc(N3CCN(c4ccccc4)CC3)c2N1Cc1ccc(Br)cc1 (centres undefined)	CCR6 antagonist 86.8, CXCR6 block 74.5, APJ antagonist 81.7 | APJ antag conf 118.3 | CXCR6 confirm 79.1
CCC1CCCCN1S(=O)(=O)c1ccc(NC(=O)c2nc(S(C)(=O)=O)ncc2Cl)cc1 (centres undefined)	CCR6 antagonist 98.0, CXCR6 block 88.2, APJ antagonist 59.6 | APJ antag conf 91.5 | CXCR6 confirm 81.8
C=CC[n+]1c(-c2ccc(Cl)cc2Cl)csc1Nc1c(C)n(C)n(-c2ccccc2)c1=O	CCR6 antagonist 81.5, CXCR6 block 64.2, APJ antagonist 53.8 | APJ antag conf 87.3 | CXCR6 confirm 66.0
CCOC(=O)c1c(-c2ccc(C)o2)csc1NC(=S)NC(=O)N(C)C	CXCR6 block 44.4, APJ antagonist 45.5 (no result: CCR6 antagonist) | APJ antag conf inactive | CXCR6 confirm 62.1
CC(C)c1cc(C(=O)N2CCCC(Nc3ccc(F)c(F)c3)C2)nc(N)n1 (centres undefined)	none
Cn1c(N)c(C(=O)CSc2nn(-c3ccccc3)c(=S)s2)c(=O)n(C)c1=O	none
O=c1ccc(-c2ccc(S(=O)(=O)Nc3cccc([N+](=O)[O-])c3)s2)n[nH]1	none
Brc1ccc2nc(-c3ccco3)c(CC3CCCCC3)n2c1	none (no result: APJ ag, NTR1 ag, CCR6 antagonist, APJ antagonist)
COc1ccccc1C(=O)NNC(=S)NC(=O)c1cccs1	CXCR6 block 53.1, APJ antagonist 42.2 (no result: CCR6 antagonist) | APJ antag conf 68.3 | CXCR6 confirm 58.3
O=C(/C=C/c1ccccc1)NNC(=O)c1cccc(Cl)c1	none
Cc1ccc(CNC(=S)N2CCOCC2)cc1	none
C=CC[C@@H](CC(=O)N(CCO)Cc1ccccc1)C(=O)N[C@H](COC(=O)[C@@H](CC=C)Cc1ccc(F)cc1)Cc1ccccc1	none
COc1ccc(/C=C(/C#N)C(=O)NC2CCCCC2)cc1Br	none
O=C(N/N=C(\c1ccccc1)c1cccnc1)c1cccc(F)c1	CCR6 antagonist 100.8, CXCR6 block 83.1, APJ antagonist 69.7 | APJ antag conf 88.2 | CXCR6 confirm 94.4
C=CCn1c(=O)c2c(nc3n2CC(C)CN3c2cccc(OC)c2)n(C)c1=O (centres undefined)	CCR6 antagonist 58.8, CXCR6 block 49.3, APJ antagonist 48.2 | APJ antag conf 77.1 | CXCR6 confirm 51.0
COc1cc(NC(=O)c2cccc(C)c2)ccc1NC(=O)c1cc2ccccc2o1	none
CC(=O)N(/N=C/c1cccc(C)c1)c1nc(-c2ccc(Br)cc2)cs1	none
O=C(Nc1ccc(Cl)cc1)c1ccc2sc([C@@H]3O[C@H](CO)[C@H](O)[C@H](O)[C@H]3O)nc2c1	none (no result: APJ ag, NTR1 ag, CCR6 antagonist, APJ antagonist)
CC(C)Oc1ccc(C2CC(=O)N(c3cccc(/C=C/C(=O)O)c3)C2=O)cc1 (centres undefined)	none
COc1ccc(NC(=O)N(C)C[C@H]2Oc3ccc(NS(=O)(=O)c4cccs4)cc3C(=O)N([C@@H](C)CO)C[C@@H]2C)cc1	none
Cc1ccc(/C=N/NC(=S)N2CCOCC2)cc1	CCR6 antagonist 76.2, CXCR6 block 49.6, APJ antagonist 51.1 | APJ antag conf 64.7 | CXCR6 confirm 73.9
NC(=O)c1ccccc1NCC(=O)c1ccc(Cl)cc1	CCR6 antagonist 105.0, CXCR6 block 80.1, APJ antagonist 101.4 | APJ antag conf 136.4 | CXCR6 confirm 46.1
O=[N+]([O-])c1c(Nc2ccc(O)cc2)cc(Cl)c2nonc12	CCR6 antagonist 106.8, CXCR6 block 107.4, APJ antagonist 95.8 | APJ antag conf 126.1 | CXCR6 confirm 109.3
